Legend:
[1] = target: T1, Muscarinic acetylcholine receptor M3 (Homo sapiens, UniProt P20309); test: Activation of human muscarinic M3 receptor expressed in CHO cells coexpressing Gq protein assessed as potentiation of acetylcholine-induced intracellular Ca2+ mobilization; type: functional, cell-based
How it was run: (§1)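 Calcium flux assay. Stable CHO lines were seeded at 5 × 10^4 cells/well (M1, M3, M5) or 6 × 10^4 cells/well (Gqi5 M2, M4) and grown overnight at 37 °C, 5% CO2. Cells were loaded 1 h at 37 °C with 2 µM Fluo-4 AM. […] At least three independent determinations, each in duplicate or more.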
Target sequence in this assay (P20309 whole entry): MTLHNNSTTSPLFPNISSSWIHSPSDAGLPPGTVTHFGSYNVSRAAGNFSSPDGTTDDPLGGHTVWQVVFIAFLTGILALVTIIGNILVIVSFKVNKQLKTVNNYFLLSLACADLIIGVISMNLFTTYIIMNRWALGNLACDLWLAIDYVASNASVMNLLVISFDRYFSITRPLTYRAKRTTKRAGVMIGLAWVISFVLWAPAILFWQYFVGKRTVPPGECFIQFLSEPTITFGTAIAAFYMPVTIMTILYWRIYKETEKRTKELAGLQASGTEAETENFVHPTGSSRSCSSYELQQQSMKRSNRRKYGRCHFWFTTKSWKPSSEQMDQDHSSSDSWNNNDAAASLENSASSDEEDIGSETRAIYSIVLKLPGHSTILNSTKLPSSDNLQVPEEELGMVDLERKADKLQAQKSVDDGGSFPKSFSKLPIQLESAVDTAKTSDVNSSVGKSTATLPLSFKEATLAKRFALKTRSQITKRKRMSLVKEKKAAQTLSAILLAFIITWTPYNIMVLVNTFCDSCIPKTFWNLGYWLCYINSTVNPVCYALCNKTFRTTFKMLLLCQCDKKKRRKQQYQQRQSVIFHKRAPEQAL

[2] = target: T2, Muscarinic acetylcholine receptor M5 (Homo sapiens, UniProt P08912); test: Activation of human muscarinic M5 receptor expressed in CHO cells coexpressing Gq protein assessed as potentiation of acetylcholine-induced intracellular Ca2+ mobilization; type: functional, cell-based
T2 sequence (P08912 whole entry): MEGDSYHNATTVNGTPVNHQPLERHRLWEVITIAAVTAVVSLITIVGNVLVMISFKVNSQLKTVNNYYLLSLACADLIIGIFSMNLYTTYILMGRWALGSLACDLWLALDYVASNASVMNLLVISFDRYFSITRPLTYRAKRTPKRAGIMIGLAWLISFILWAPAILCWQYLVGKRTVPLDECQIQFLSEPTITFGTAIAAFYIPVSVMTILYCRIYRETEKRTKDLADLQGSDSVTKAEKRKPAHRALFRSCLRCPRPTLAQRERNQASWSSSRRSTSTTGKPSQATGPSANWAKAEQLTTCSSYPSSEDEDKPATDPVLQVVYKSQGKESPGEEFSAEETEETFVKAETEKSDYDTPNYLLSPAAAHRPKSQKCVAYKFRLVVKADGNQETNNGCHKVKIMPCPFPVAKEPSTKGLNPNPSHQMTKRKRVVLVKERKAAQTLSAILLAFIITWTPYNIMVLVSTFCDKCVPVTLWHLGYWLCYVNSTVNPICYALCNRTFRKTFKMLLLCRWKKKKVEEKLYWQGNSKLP

[3] = target: T3, Muscarinic acetylcholine receptor M2 (Rattus norvegicus, UniProt P10980); test: Activation of rat muscarinic M2 receptor expressed in CHO cells co-expressing chimeric Gqi5 protein assessed as potentiation of acetylcholine-induced intracellular Ca2+ mobilization; type: functional, cell-based; how it was run: as §1
T3 sequence (P10980 whole entry): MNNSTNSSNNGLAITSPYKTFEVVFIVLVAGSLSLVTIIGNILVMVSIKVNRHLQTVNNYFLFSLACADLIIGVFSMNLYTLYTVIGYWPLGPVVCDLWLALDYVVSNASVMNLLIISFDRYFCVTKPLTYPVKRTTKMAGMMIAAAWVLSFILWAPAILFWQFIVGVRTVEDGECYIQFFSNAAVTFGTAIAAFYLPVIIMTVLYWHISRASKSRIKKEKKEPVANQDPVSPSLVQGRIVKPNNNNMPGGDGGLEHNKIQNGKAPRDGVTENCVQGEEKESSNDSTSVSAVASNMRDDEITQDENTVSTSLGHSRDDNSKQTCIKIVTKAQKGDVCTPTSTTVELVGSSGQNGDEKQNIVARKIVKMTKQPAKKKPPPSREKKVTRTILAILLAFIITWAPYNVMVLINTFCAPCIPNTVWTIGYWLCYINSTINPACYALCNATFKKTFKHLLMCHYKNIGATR

[4] = target: T4, Muscarinic acetylcholine receptor M5 (Homo sapiens) (UniProt P08912); test: Inhibition of [3H]NMS binding to human muscarinic M5 receptor expressed in CHO cells coexpressing Gq protein at 30 uM by scintillation counting; type: cell-based
T4 sequence (whole entry): T2 sequence (P08912 whole entry)

[5] = target: T1, Muscarinic acetylcholine receptor M3; test: Activation of human muscarinic M3 receptor expressed in CHO cells coexpressing Gq protein assessed as potentiation of acetylcholine-induced intracellular Ca2+ mobilization at 30 uM relative to acetylcholine; type: functional, cell-based
Target sequence in this assay (P20309 whole entry, looked up): as the sequence (P20309 whole entry) above

[6] = target: T4, Muscarinic acetylcholine receptor M5 (Homo sapiens); test: Activation of human muscarinic M5 receptor expressed in CHO cells coexpressing Gq protein assessed as potentiation of acetylcholine-induced intracellular Ca2+ mobilization at 30 uM relative to acetylcholine; type: functional, cell-based
[7] = target: T5, Muscarinic acetylcholine receptor M1 (Rattus norvegicus, UniProt P08482); test: Activation of rat muscarinic M1 receptor expressed in CHO cells co-expressing Gq protein assessed as potentiation of acetylcholine-induced intracellular Ca2+ mobilization; type: functional, cell-based
T5 sequence (P08482 whole entry): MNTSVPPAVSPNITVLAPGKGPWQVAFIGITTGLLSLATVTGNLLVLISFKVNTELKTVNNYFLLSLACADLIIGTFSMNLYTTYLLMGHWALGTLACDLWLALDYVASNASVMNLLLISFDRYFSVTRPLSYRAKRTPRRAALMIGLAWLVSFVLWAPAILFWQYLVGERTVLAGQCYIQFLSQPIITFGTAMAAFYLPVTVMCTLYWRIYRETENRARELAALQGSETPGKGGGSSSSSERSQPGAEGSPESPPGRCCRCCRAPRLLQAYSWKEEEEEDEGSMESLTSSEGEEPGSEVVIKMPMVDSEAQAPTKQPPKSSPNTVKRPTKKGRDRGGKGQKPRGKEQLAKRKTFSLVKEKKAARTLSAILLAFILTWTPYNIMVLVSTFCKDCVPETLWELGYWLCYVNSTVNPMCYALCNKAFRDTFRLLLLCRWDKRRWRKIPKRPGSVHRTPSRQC

[8] = target: T6, Muscarinic acetylcholine receptor M1 (Rattus norvegicus) (UniProt P08482); test: Activation of rat muscarinic M1 receptor expressed in CHO cells co-expressing Gq protein assessed as potentiation of acetylcholine-induced intracellular Ca2+ mobilization at 30 uM relative to acetylcholine; type: functional, cell-based
T6 sequence (whole entry): T5 sequence (P08482 whole entry)

[9] = target: T7, Muscarinic acetylcholine receptor M4 (Rattus norvegicus, UniProt P08485); test: Activation of rat muscarinic M4 receptor expressed in CHO cells coexpressing chimeric Gqi5 protein assessed as potentiation of acetylcholine-induced intracellular Ca2+ mobilization; type: functional, cell-based; how it was run: as §1
T7 sequence (P08485 whole entry): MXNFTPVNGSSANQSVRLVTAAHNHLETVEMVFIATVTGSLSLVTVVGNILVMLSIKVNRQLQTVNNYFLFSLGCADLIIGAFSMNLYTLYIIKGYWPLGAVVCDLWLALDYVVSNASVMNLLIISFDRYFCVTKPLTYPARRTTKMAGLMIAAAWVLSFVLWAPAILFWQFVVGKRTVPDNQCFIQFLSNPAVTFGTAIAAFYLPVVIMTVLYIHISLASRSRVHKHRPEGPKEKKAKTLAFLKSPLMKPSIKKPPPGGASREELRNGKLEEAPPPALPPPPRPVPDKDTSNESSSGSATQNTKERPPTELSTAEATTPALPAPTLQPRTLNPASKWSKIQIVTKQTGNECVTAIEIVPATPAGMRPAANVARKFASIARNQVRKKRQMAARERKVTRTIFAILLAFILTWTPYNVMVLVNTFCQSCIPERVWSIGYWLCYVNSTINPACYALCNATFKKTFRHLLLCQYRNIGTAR

[10] = target: T8, Muscarinic acetylcholine receptor M2 (Rattus norvegicus) (UniProt P10980); test: Activation of rat muscarinic M2 receptor expressed in CHO cells coexpressing chimeric Gqi5 protein assessed as potentiation of acetylcholine-induced intracellular Ca2+ mobilization at 30 uM relative to acetylcholine; type: functional, cell-based
T8 sequence (whole entry): T3 sequence (P10980 whole entry)

| Structure (SMILES) | EC50 [1] [µM] | EC50 [2] [µM] | EC50 ([3]; cho) | inhibition [4] [%] | %max [5] [%] | %max [6] [%] | EC50 [7] [µM] | %max [8] [%] | EC50 ([9]; cho) | %max [10] [%] | EC50 ([3]; read-out: EC50) [µM] | EC50 ([9]; read-out: EC50) [µM] |
| --- | --- | --- | --- | --- | --- | --- | --- | --- | --- | --- | --- | --- |
| O=C1C(=O)N(Cc2ccc(C(F)(F)F)cc2)c2ccc(OC(F)(F)F)cc21 |  | 1.85 |  |  |  | 67.2 | 7.09 | 25.7 |  |  |  |  |
| O=C1C(=O)N(Cc2ccc(Br)cc2F)c2ccc(OC(F)(F)F)cc21 |  | > 10 |  |  |  | 36.4 | > 30 | 11.6 |  |  |  |  |
| O=C1C(=O)N(Cc2ccccc2C(F)(F)F)c2ccc(F)cc21 |  | 4.09 |  |  |  | 36.1 | 6.21 | 47.8 |  |  |  |  |
| Cc1ccccc1CN1C(=O)C(=O)c2cc(OC(F)(F)F)ccc21 |  | 3.28 |  |  |  | 60 | > 30 | 26.2 |  |  |  |  |
| O=C1C(=O)N(Cc2ccc(OC(F)(F)F)cc2)c2ccc(OC(F)(F)F)cc21 |  | 1.86 |  |  |  | 58.9 | > 30 | 13.8 |  |  |  |  |
| COc1cccc(CN2C(=O)C(=O)c3cc(OC(F)(F)F)ccc32)c1 |  | 1.7 |  |  |  | 70.1 | > 30 | 28.6 |  |  |  |  |
| O=C1C(=O)N(Cc2ccccc2Cl)c2ccc(OC(F)(F)F)cc21 |  | 4.07 |  |  |  | 51.9 | > 30 | 12.3 |  |  |  |  |

The remaining lines, values ahead:

| EC50 [1] [µM] | EC50 [2] [µM] | EC50 ([3]; cho) | inhibition [4] [%] | %max [5] [%] | %max [6] [%] | EC50 [7] [µM] | %max [8] [%] | EC50 ([9]; cho) | %max [10] [%] | EC50 ([3]; read-out: EC50) [µM] | EC50 ([9]; read-out: EC50) [µM] | Structure (SMILES) |
| --- | --- | --- | --- | --- | --- | --- | --- | --- | --- | --- | --- | --- |
| 6.38 | 4.08 | Not Active | 50 | 65.5 | 74.4 | 6.04 | 82.4 | Not Active |  |  |  | O=C1C(=O)N(Cc2ccc(Br)cc2)c2ccccc21 |
|  | 3.26 |  |  |  | 71.1 | 5.18 | 60.9 |  |  |  |  | O=C1C(=O)N(Cc2ccc(C(F)(F)F)cc2)c2c(F)cccc21 |
|  | > 30 |  |  |  | 29.2 | > 10 | 43.6 |  |  |  |  | COc1ccc(CN2C(=O)C(=O)c3ccccc32)cc1 |
|  | 1.93 |  |  |  | 51.7 | 3.99 | 62.7 |  |  |  |  | O=C1C(=O)N(Cc2ccc(Br)cc2)c2c(F)cccc21 |
|  | 3.96 |  |  |  | 30.3 | 5.38 | 49.4 |  |  |  |  | COc1ccc(CN2C(=O)C(=O)c3cccc(Cl)c32)cc1 |
| 2.22 | 2.11 |  |  | 78 | 70.8 | 3.2 | 67 |  | 55 | 2.84 | > 10 | O=C1C(=O)N(Cc2ccc(C(F)(F)F)cc2)c2c(Cl)cccc21 |
|  | 7.15 |  |  |  | 35.1 | > 30 | 13.3 |  |  |  |  | COc1cccc(CN2C(=O)C(=O)c3c(Cl)ccc(Cl)c32)c1 |
